A1 inh: inhibitors of the anti-apoptotic protein A1, read as caspase activation. MEF A1-2A-BIM cells, Caspase-Glo 3/7 luminescence, 3 h; percent of clofoctol response, vehicle zero. caspase activation, % (test concentration not listed). 0.066% of 330,000 active. AID 2462;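 active = over half of replicate activation scores above 10%, or exactly half above 10 with the replicate mean above 10; inconclusive = replicate mean below 10 yet half the replicates above 10; inactive = over half of replicates below 10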
SR-BI DiI inh: mouse SR-BI HDL lipid transfer inhibition. 0.96% of 320,000 active. ldlA[mSR-BI] CHO cells, DiI-HDL uptake fluorescence, 3 h. Q61009. inhibition, % at 12.5 µM;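 active = mean replicate inhibition of at least 70% and a set share of replicates each scoring 70 or more; inconclusive = meets just one of the two criteria; inactive = fails both criteria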;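 note: 0% = median of neutral control wells and 100% = median of positive control wells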
Target sequence (Q61009 whole entry, looked up): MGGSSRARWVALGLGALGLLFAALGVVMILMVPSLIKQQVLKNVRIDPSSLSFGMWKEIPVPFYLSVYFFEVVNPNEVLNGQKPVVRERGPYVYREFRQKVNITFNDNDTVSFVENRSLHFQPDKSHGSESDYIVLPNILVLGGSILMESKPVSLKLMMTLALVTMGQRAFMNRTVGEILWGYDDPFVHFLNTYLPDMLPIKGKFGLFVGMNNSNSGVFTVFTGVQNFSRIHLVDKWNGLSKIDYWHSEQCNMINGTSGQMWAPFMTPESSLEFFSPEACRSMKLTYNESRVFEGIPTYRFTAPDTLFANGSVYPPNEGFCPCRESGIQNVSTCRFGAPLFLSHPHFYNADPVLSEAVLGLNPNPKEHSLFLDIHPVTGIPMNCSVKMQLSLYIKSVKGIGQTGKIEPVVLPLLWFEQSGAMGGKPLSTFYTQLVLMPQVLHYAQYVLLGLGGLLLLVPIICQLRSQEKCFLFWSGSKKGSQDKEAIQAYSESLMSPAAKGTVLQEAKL
Vif inh: inhibitors of HIV Vif. HEK293T cells, Vif self-association by quenched fluorescence, imaging, 24 h. 0.35% of 340,000 active. inhibition, % at 7.49 µM; in the data active = inhibition above about 50%, passing the limit was not always enough; inconclusive = no clear call, values can overlap the other calls; inactive = below about 31%
SR-BI uptake up: SR-BI HDL lipid transfer activation; CHO ldlA[mSR-BI] cells, DiI-HDL uptake fluorescence, 3 h; 100 = double the neutral-control signal; activation, % at 12.5 µM; 0.096% of 320,000 active; AID 504775;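 active = mean replicate activation of at least 60% and every replicate at or above 60%; inconclusive = mean or all-replicate condition met, but not both; inactive = mean below 60% and not all replicates reaching 60%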;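 note: 0% = median plate neutral-control signal and 100% = twice that signal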
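Test system: SR-BI-overexpressing, LDLR-lacking CHO cells. Measured by: DiI fluorescence, bottom read. Medium: Ham's F12 with 0.5% BSA, HEPES 25 mM, pH 7.4. Timing: 3 h uptake period with compound, 37 °C.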
TAG inh: inhibitors of triacylglycerol accumulation. H9c2 cells, Nile Red lipid (TAG) fluorescence; cells loaded with 200 µM oleic acid. inhibition, % at 12.5 µM. 0.66% of 230,000 active. AID 651582;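 active = pattern-corrected inhibition of lipid staining of at least 50% with the nuclear-stain viability signal not falling by more than 50%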;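 note: 0% = DMSO wells and 100% = triacsin C control wells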
H9c2 TAG conf: confirmation of triacylglycerol accumulation inhibitors. shares compounds with TAG inh. H9c2 lipid accumulation, Nile Red fluorescence; cells loaded with 200 µM oleic acid. inhibition, % at 12.5 µM. 71% of 990 active. AID 651629;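 active = mean inhibition across replicates of 40% or more; inactive = mean inhibition below 40%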;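 note: plate controls were DMSO only wells for no effect and Triacsin C treated wells for full effect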
* marks the source's active call; other numbers are inactive results; u = inconclusive; x = no result shown. This is a sample that favours compounds with a hit; in the whole collection about 1.6% have one here.

SMILES	A1 inh	SR-BI DiI inh	Vif inh	SR-BI uptake up	TAG inh	H9c2 TAG conf
COc1ccc(Nc2cccc3ccccc23)cc1	-2	35	3	-35	65*	13
Cc1ccc(NC(=O)CCC(=O)c2cccs2)c(O)c1	0	-9	-24	9	0	x
CC(C)Sc1nnc(NC(=O)c2ccco2)s1	0	-22	-5	22	55*	18
COc1ccc(C(=O)Nc2ccc(NC(=O)c3cccc(OC)c3)cn2)cc1	0	62	-4	-63	x	x
CCOc1ccc(C(=O)NC(=S)Nc2cccc(S(=O)(=O)NC3=NCCC3)c2)cc1	0	34	8	-34	51*	57*
c1cnn(-c2cncc(-n3cccn3)n2)c1	-2	0	3	0	-3	x
COc1ccc2nc(SCC(=O)N3CC(=O)Nc4ccccc43)c(C#N)cc2c1	0	18	0	-18	54*	39
COc1ccc(S(=O)(=O)n2cccc2)cc1	0	x	-2	x	13	x
CCCN(CC(=O)Nc1ccccc1C)C(=O)c1ccc(N2CCCC(C)C2)c([N+](=O)[O-])c1 (configuration not stated)	x	27	-16	-27	28	x
FC(F)Oc1ccc(-c2csc(NNC3=NCCCCC3)n2)cc1	0	62	-4	-62	119*	125*
COc1ccc(N2CCN(CCC(=O)c3ccc4ccccc4c3)CC2)cc1	-1	-4	-3	4	x	x
Cc1ccccc1C(=O)Nc1ccc(N2CCCC2)cc1	-8	57	5	-57	3	x
CCN(CC(=O)Nc1ccc(C(=O)Nc2ccc(OC)cc2)cc1)Cc1nc2ccccc2c(=O)[nH]1	1	x	12	x	55*	50*
Cc1cc(C)cc(CC(=O)N2CCC2(C)C(=O)NS(=O)(=O)c2ccc(Cl)s2)c1 (configuration not stated)	x	x	5	x	75*	4
COc1cc2c(c(OC)c1OC)-c1ccc(OC)c(=O)cc1C(NC(=O)c1ccccc1)CC2 (configuration not stated)	x	0	1	0	55*	69*
CCOC(=O)Nc1ccc2c(c1)C(=NNC(=S)NC)c1ccccc1-2	x	x	-4	x	58*	70*
CCn1c(=O)c(C(=O)CN(C)CC(=O)Nc2cccc(F)c2)c(N)n(Cc2ccccc2)c1=O	1	-12	-5	12	5	x
Cc1onc(-c2ccccc2)c1C(=O)Nc1cc(C(F)(F)F)ccc1N1CCOCC1	0	-20	35	20	52*	62*
C[C@@H]1CN([C@@H](C)CO)C(=O)c2cc(N(C)C)ccc2O[C@@H]1CN(C)Cc1ccncc1	u	-13	6	13	61*	11
CC(=O)Nc1cc2cc(NS(=O)(=O)c3ccc(Cl)cc3)ccc2oc1=O	0	-13	x	13	58*	10
N#C/C(=C\c1ccc(OC(F)F)cc1)C(=O)N1CCCCC1	2	0	1	0	83*	2
COc1cccc(NC(=O)CN(C)C(=O)c2cc(-c3ccc(C)o3)nc3ccccc23)c1	1	24	-6	-24	1	x
COc1ccc(C)cc1NC(=O)NNC(=O)C1CCC(C(C)(C)C)CC1 (configuration not stated)	-1	13	-6	-13	-19	x
O=C(NCC1CCCO1)c1ccc(N2CCCCC2)c([N+](=O)[O-])c1 (configuration not stated)	0	14	5	-14	x	x
CCOCCCN(C(=O)c1snc(C(N)=O)c1N)C(C(=O)NC1CCCC1)c1ccc(OC)cc1 (configuration not stated)	0	-12	6	12	x	x
COc1cc(C#Cc2c(-c3cncn3C)n(C)c3ccc(-c4ccc5[nH]ccc5c4)cc23)cc(OC)c1	-1	6	7	-6	93*	92*
O=C(CC(C(=O)O)C1CCCO1)Nc1cccc(C(F)(F)F)c1 (configuration not stated)	0	-21	-4	21	15	x
C/C(CCC(C)C)=N\Nc1cc(C)c2ccccc2n1	0	-16	-9	16	13	x

Assay outcomes (PubChem BioAssay)
